Results collected from several papers.
Target: Dual specificity mitogen-activated protein kinase kinase 7 (MAP2K7, Homo sapiens, UniProt O14733)
Residues used in one study (O14733 1-419): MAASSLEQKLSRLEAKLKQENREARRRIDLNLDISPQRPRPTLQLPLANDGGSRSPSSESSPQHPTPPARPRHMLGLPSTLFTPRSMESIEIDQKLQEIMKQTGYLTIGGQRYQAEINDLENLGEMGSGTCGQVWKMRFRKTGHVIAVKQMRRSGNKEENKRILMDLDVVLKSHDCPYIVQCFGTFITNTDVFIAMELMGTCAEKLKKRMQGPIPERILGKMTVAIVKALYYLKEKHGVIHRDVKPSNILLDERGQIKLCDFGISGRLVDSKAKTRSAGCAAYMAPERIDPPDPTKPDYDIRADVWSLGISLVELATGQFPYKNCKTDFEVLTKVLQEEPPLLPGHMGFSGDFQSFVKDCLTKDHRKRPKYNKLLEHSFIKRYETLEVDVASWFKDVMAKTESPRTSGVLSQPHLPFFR

| Compound | read-out | method | concentration | remaining binding [%] |
| --- | --- | --- | --- | --- |
| O=C(c1ccc(Nc2ncc(Cl)c(-c3cc4ccccc4s3)n2)cc1)N1CCC(N2CCCC2)CC1 | binding | competition with immobilised ligand | 1 µM | 96 |
| COc1cccc(CNC(=O)c2nc3scc(COCc4ccc(C(=O)O)cc4)c3c(=O)[nH]2)c1 | cell-free assay | competition with immobilised ligand | 1 µM | 81.2 |
| N[C@H]1CCN(c2nccc(-c3cnn4ncccc34)n2)C1 | binding | – | 1 µM | 93 |
| CN(C)C(=O)Cn1cc(-c2nc([C@@](C)(c3ccc(-c4cnc(N)nc4)cc3)C3CC3)no2)cn1 | cell-free assay | competition with immobilised ligand | 1 µM | 94 |
| C[C@H]1CCN(c2nccc(-c3cnn4ncccc34)n2)C1 | binding | – | 1 µM | 83 |
| c1cncc(-c2cccc(Nc3nccc(NC4CCCCC4)n3)c2)c1 | binding | competition with immobilised ligand | 10 µM | 100 |
| c1cnn2ncc(-c3ccnc(N4CCC45COC5)n3)c2c1 | binding | – | 1 µM | 72 |
| COc1cnc(Nc2cccc(S(N)(=O)=O)c2)nc1N1CCN(c2ccccc2)CC1 | binding | competition with immobilised ligand | 1 µM | 97 |
| CN(CCCC(F)(F)F)c1nccc(-c2cnn3ncccc23)n1 | binding | – | 1 µM | 100 |
| CS(=O)(=O)N1CCCC(NC(=O)[C@H](CCC2CCCCC2)NC(=O)c2ccc(CNc3ncnc4c3nnn4-c3ccccc3)cc2)C1 (some centres unmarked) | cell-free assay | competition with immobilised ligand | 0.1 µM | 100 |
| O=C(Nc1c[nH]nc1C(=O)NC1CCNCC1)c1cc(F)cc(F)c1 | binding | competition with immobilised ligand | 1 µM | 86 |
| O=S(=O)(NC1CCC(c2cc(F)ccc2F)(S(=O)(=O)c2ccc(Cl)cc2)CC1)C(F)(F)F (centres unmarked) | cell-free assay | competition with immobilised ligand | 1 µM | 100 |
| CN(c1nccc(-c2cnn3ncccc23)n1)C1CC1 | binding | – | 1 µM | 100 |
| O=C(c1ccc(Nc2nccc(-c3cc4ccccc4s3)n2)cc1)N1CCC(N2CCCC2)CC1 | binding | competition with immobilised ligand | 1 µM | 26 |
| Cc1c(NC(=O)c2cc(C(N)=O)nc3cc(F)ccc23)c(C(F)(F)F)nn1Cc1ccc(C#N)cc1 | cell-free assay | competition with immobilised ligand | 1 µM | 79 |
| Cc1cnc(Nc2ccc(C(=O)N3CCC(N4CCCC4)CC3)cc2)nc1-c1cc2ccccc2s1 | binding | competition with immobilised ligand | 1 µM | 81 |
| COc1ncc2cc3ccccc3nc2c1C#N | cell-free assay | competition with immobilised ligand | 5 µM | 95 |
| Nc1ncc2c(n1)-c1c([nH]c3ccc(C#CC4CC4)cc13)CCCC2 | binding | competition with immobilised ligand | 1 µM | 100 |
| COc1ccnn2ncc(-c3ccnc(N(C)C)n3)c12 | binding | – | 1 µM | 73 |
| CN(C)c1ncnc(-c2ccc3nc(Nc4cc(CN5CCN(C(=O)CC(F)(F)F)CC5)ccn4)[nH]c3c2)c1Cl | cell-free assay | competition with immobilised ligand | 1 µM | 100 |
